Measured values from ChEMBL document CHEMBL3864174, “Scaffold-Hopping of Aurones: 2-Arylideneimidazo[1,2-a]pyridinones as Topoisomerase IIα-Inhibiting Anticancer Agents” (ACS Med Chem Lett, 2016).
Active and inactive are the calls of the source. No cut-off for these calls is given here.

Assays:
[1] = molecular target: DNA topoisomerase 2-alpha (Homo sapiens) (UniProt P11388); assay: Inhibition of human Topo2alpha-mediated kDNA decatenation at 100 uM after 30 mins by SDS-based agarose gel electrophoresis
[2] = molecular target: DNA topoisomerase 2-alpha (Homo sapiens) (UniProt P11388); assay: Poison activity at human Topo2alpha using pUC19 as substrate assessed as DNA cleavage-complex formation at 100 uM measured after 20 mins by ethidium bromide staining based SDS-agarose gel electrophoresis
[3] = test system: MCF7; assay: Induction of apoptosis in human MCF7 cells assessed as increase in BAX expression at 75 nM after 48 hrs by Western blot analysis relative to control; format: functional
[4] = Binding affinity to DNA (unknown origin) assessed as occurrence of hypochromism after 1 hr by UV-Vis spectrophotometric analysis
Outline: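 UV absorption of DNA near 260 nm, recorded with and without increasing compound concentrations; hypochromism was taken as the binding read-out.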

[5] = molecular target: Cyclin-dependent kinase 1 (Homo sapiens) (UniProt P06493); assay: Inhibition of CDK1 phosphorylation at Thr-161 residue in human MCF7 cells at 50 nM after 48 hrs by Western blot analysis relative to control; format: cell-based
Outline: (§1)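 Western blot of MCF-7 lysates after treatment across a concentration series. Probes were CDK1, pCDK1 (Thr 161) and cleaved caspase 3 (17 kDa). Bands were quantified by densitometry as fold change versus untreated control, with at least three repeats.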

[6] = (§2) Cytotoxicity against HEK293T cells assessed as cells growth inhibition after 48 hrs by MTT assay; format: functional, cell-based; details: Homo sapiens, HEK-293T
Outline: (§3)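 MTT colorimetric assay. HEK-293T (kidney line) and VERO cells were tested, and the IC50 was taken as the concentration giving 50% growth inhibition.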

[7] = test system: HEK-293T; assay: as §2; format: functional, cell-based; details: Homo sapiens; outline: as §3
[8] = Cytotoxicity against African green monkey Vero cells assessed as cells growth inhibition after 48 hrs by MTT assay; format: toxicity, cell-based, Chlorocebus sabaeus; outline: as §3
[9] = test system: MCF7; assay: Cytotoxicity against human MCF7 cells assessed as cells growth inhibition after 48 hrs by MTT assay; format: functional, cell-based
[10] = Cytotoxicity against human MDA-MB-231 cells assessed as reduction in cell viability after 48 hrs by MTT assay; format: functional, cell-based; details: MDA-MB-231, 48 h
[11] = Cytotoxicity against human MDA-MB-468 cells assessed as reduction in cell viability after 48 hrs by MTT assay; format: functional, cell-based; details: MDA-MB-468, 48 h
[12] = (§4) Cytotoxicity against HEK293T cells assessed as reduction in colony formation after 48 hrs by crystal violet-staining based assay; format: functional; details: Homo sapiens, HEK-293T, read-out: LC50 (the source's name)
[13] = test system: HEK-293T; assay: as §4; format: functional; details: Homo sapiens
[14] = Cytotoxicity against African green monkey Vero cells assessed as reduction in colony formation after 48 hrs by crystal violet-staining based assay; format: toxicity, cell-based; details: chlorocebus sabaeus
[15] = test system: MCF7; assay: Cytotoxicity against human MCF7 cells assessed as reduction in colony formation after 48 hrs by crystal violet-staining based assay; format: functional, cell-based
[16] = test system: MCF7; assay: Induction of apoptosis in human MCF7 cells assessed as chromatin condensation up to 75 nM after 48 hrs by DAPI-nuclear staining based fluorescent microscopic analysis relative to control; format: functional, cell-based
Outline: (§5)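 MCF-7 cells exposed to increasing compound concentrations for 48 h before DAPI was added. Nuclei were scored for chromatin condensation and fragmentation, counted as apoptotic nuclei versus untreated cells.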

[17] = test system: MCF7; assay: Induction of apoptosis in human MCF7 cells assessed as nuclear fragmentation up to 75 nM after 48 hrs by DAPI-nuclear staining based fluorescent microscopic analysis relative to control; format: functional, cell-based; outline: as §5
[18] = test system: MCF7; assay: Induction of apoptosis in human MCF7 cells assessed as increase in apoptotic nuclei at 75 nM after 48 hrs by DAPI-nuclear staining based fluorescent microscopic analysis relative to control; format: functional; outline: as §5
[19] = test system: MCF7; assay: Induction of apoptosis in human MCF7 cells assessed as increase in BAX expression at 50 nM after 48 hrs by Western blot analysis relative to control; format: functional
[20] = test system: MCF7; assay: Induction of apoptosis in human MCF7 cells assessed as decrease in BCL-XL expression at 50 nM after 48 hrs by Western blot analysis relative to control; format: functional
[21] = Downregulation of CDK1 expression in human MCF7 cells at 50 nM after 48 hrs by Western blot analysis relative to control; format: functional, cell-based; outline: as §1
[22] = Downregulation of p21 expression in human MCF7 cells at 50 nM after 48 hrs by Western blot analysis relative to control; format: functional, cell-based
[23] = Downregulation of p53 expression in human MCF7 cells at 50 nM after 48 hrs by Western blot analysis relative to control; format: functional, cell-based
[24] = test system: MCF7; assay: Induction of apoptosis in human MCF7 cells assessed as 19 kDa caspase-3 expression level at 50 nM after 48 hrs by Western blot analysis relative to control; format: functional
[25] = test system: MCF7; assay: Induction of apoptosis in human MCF7 cells assessed as increase in 17 kDa caspase-3 expression at 50 nM after 48 hrs by Western blot analysis relative to control; format: functional; outline: as §1
[26] = test system: MCF7; assay: Induction of apoptosis in human MCF7 cells assessed as increase in caspase-3 expression at 50 to 75 nM after 48 hrs by TRITC/DAPI-staining based fluorescent microscopic analysis; format: functional, cell-based
Outline: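 Caspase 3 immunocytochemistry in MCF-7 cells after increasing compound concentrations. Signal was expressed as densitometric fold change versus untreated control, with at least three repeats.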

[27] = test system: MCF7; assay: Antiinvasive activity in human MCF7 cells assessed as reduction in number of invaded colonies at 25 to 75 nM after 48 hrs by crystal violet-staining based colony counting; format: functional, cell-based
Outline: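 Matrigel invasion assay in MCF-7 cells exposed to rising compound concentrations; read-out is the number of invaded colonies versus an untreated control.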

[28] = test system: MCF7; assay: Inhibition of topoisomerase in human MCF7 cell nuclear lysates assessed as reduction in relaxation of supercoiled plasmid DNA NFkB substrate at 10 to 75 nM after 30 mins by ethidium bromide-staining based agarose gel electrophoresis
Outline: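 Ex vivo topoisomerase assay using MCF-7 nuclear lysate with NFkB plasmid as substrate. Compound ranged from 10 nM to 75 nM, with lanes for plasmid alone and untreated lysate, and an etoposide lane at 45 µM.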

[29] = Cell cycle arrest in human MCF7 cells assessed as accumulation at G2/M phase at 50 nM after 48 hrs by propidium iodide-staining based FACS analysis (reference value: 41 +/- 2.8 %); format: functional
[30] = Cell cycle arrest in human MCF7 cells assessed as accumulation at subG1 phase at 100 nM after 48 hrs by propidium iodide-staining based FACS analysis (reference value: 0.8 +/- 0.1 %); format: functional
[31] = Inhibition of tubulin polymerization in human MCF7 cells assessed as suppression of protein assembly after 15 mins by spectrophotometric analysis; format: cell-based
[32] = test system: MCF7; assay: Inhibition of alpha tubulin in human MCF7 cells assessed as distortion in tubulin assembly at 50 to 75 uM by FITC/propidium iodide-staining based assay; format: cell-based
Outline: (§6)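 MCF-7 cells were immunostained for α-tubulin with FITC and counterstained with propidium iodide for nuclei. Merged images were inspected for assembly distortion and abnormal mitotic spindles.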

[33] = test system: MCF7; assay: Inhibition of alpha tubulin in human MCF7 cells assessed as formation of abnormal mitotic spindle at 50 to 75 uM by FITC/propidium iodide-staining based assay; format: cell-based; outline: as §6
[34] = test system: MCF7; assay: Induction of apoptosis in human MCF7 cells assessed as decrease in BCL-XL expression at 75 nM after 48 hrs by Western blot analysis relative to control; format: functional
[35] = Downregulation of CDK1 expression in human MCF7 cells at 75 nM after 48 hrs by Western blot analysis relative to control; format: functional, cell-based; outline: as §1
[36] = molecular target: Cyclin-dependent kinase 1 (Homo sapiens) (UniProt P06493); assay: Inhibition of CDK1 phosphorylation at Thr-161 residue in human MCF7 cells at 75 nM after 48 hrs by Western blot analysis relative to control; format: cell-based; outline: as §1
[37] = Downregulation of p21 expression in human MCF7 cells at 75 nM after 48 hrs by Western blot analysis relative to control; format: functional, cell-based
[38] = Downregulation of p53 expression in human MCF7 cells at 75 nM after 48 hrs by Western blot analysis relative to control; format: functional, cell-based
[39] = test system: MCF7; assay: Induction of apoptosis in human MCF7 cells assessed as 19 kDa caspase-3 expression level at 75 nM after 48 hrs by Western blot analysis relative to control; format: functional
[40] = test system: MCF7; assay: Induction of apoptosis in human MCF7 cells assessed as increase in 17 kDa caspase-3 expression at 75 nM after 48 hrs by Western blot analysis relative to control; format: functional; outline: as §1

Sequence of Cyclin-dependent kinase 1 (Homo sapiens) (P06493 whole entry, looked up): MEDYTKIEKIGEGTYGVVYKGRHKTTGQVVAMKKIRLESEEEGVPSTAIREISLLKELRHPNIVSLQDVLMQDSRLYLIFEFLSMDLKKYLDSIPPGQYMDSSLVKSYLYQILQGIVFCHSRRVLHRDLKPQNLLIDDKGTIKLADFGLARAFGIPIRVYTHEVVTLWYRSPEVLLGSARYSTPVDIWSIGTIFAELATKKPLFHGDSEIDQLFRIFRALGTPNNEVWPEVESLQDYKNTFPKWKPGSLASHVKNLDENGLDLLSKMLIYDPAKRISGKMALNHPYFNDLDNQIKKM
Sequence of DNA topoisomerase 2-alpha (Homo sapiens) (P11388 whole entry): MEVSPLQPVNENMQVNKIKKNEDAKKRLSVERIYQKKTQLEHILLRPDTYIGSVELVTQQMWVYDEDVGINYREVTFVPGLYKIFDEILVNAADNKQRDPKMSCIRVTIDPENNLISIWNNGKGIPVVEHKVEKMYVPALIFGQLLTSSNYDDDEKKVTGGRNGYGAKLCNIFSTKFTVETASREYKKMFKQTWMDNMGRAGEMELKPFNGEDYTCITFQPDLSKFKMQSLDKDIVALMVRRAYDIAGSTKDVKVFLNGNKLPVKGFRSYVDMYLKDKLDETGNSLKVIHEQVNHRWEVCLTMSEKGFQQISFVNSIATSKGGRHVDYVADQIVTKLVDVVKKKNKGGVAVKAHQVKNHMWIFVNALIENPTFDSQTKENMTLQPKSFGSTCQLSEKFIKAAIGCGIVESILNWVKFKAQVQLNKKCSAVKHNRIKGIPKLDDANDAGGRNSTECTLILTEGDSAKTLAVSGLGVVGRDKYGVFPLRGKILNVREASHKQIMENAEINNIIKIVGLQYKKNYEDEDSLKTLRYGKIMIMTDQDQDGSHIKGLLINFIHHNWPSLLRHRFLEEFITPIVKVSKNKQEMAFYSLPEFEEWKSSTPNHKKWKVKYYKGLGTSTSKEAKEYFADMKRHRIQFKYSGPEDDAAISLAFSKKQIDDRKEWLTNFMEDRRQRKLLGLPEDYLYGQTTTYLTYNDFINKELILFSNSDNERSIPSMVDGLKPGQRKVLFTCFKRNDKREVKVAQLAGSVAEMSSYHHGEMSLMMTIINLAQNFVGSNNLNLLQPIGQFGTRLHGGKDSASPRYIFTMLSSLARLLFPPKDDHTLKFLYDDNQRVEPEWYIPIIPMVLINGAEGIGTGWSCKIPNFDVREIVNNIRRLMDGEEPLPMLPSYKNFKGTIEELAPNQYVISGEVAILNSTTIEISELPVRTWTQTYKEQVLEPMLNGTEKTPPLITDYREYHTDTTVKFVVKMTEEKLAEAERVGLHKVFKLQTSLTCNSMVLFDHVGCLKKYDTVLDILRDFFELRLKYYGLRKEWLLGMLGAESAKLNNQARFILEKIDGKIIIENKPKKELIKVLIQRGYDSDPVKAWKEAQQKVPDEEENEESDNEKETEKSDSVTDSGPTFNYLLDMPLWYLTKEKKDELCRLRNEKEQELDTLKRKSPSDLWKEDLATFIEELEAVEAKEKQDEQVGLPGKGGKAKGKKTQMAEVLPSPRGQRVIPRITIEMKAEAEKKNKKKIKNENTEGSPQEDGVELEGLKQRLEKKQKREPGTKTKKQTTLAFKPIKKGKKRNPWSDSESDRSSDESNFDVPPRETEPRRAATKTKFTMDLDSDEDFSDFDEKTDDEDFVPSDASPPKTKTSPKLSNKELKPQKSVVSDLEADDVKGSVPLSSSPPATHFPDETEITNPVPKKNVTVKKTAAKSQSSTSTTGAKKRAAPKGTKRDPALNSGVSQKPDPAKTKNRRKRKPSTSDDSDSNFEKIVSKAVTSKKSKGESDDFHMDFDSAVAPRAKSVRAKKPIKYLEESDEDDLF

COc1ccc(/C=C2\N=C3C=CC=CN3C2=O)cc1
inhibition [1]: Active | Activity [2]: Active | fold change (FC) [3]: 2 | Kb [4]: 2e+06 M⁻¹ | fold change (FC) [5]: 1.2 | IC50 [6]: 60 nM | growth inhibition (GI) [7]: Dose-dependent effect | IC50 at 48 h ([8]; African green monkey (Chlorocebus sabaeus), Vero cells): 1500 nM | growth inhibition (GI) ([8]; chlorocebus sabaeus, vero, 48 h): Dose-dependent effect | growth inhibition (GI) [9]: Dose-dependent effect | IC50 [10]: 64 nM | IC50 [11]: 60 nM | CC50 [12]: 60 nM | Activity [13]: Dose-dependent effect | CC50 at 48 h ([14]; Vero cells, read-out: LC50): 1500 nM | Activity ([14]; vero, 48 h): Dose-dependent effect | Activity [15]: Dose-dependent effect | Activity [16]: Active | Activity [17]: Active | fold change (FC) [18]: >6 | fold change (FC) [19]: 1.2 | fold change (FC) [20]: 0.9 | fold change (FC) [21]: 0.9 | fold change (FC) [22]: 1.4 | fold change (FC) [23]: 1.4 | fold change (FC) [24]: 1.4 | fold change (FC) [25]: 1.6 | Activity [26]: Dose-dependent effect | Activity [27]: Active | inhibition [28]: Active | Activity [29]: 80.1% | Activity [30]: 20.2% | IC50 [31]: 54 nM | inhibition [32]: Active | inhibition [33]: Active | fold change (FC) [34]: 0.2 | fold change (FC) [35]: 0.2 | fold change (FC) [36]: 2 | fold change (FC) [37]: 2.5 | fold change (FC) [38]: 2.5 | fold change (FC) [39]: 1.6 | fold change (FC) [40]: 2
